Data published in ChEMBL document CHEMBL1121927, “Adriamycin analogues. Novel anomeric ribofuranoside analogues of daunorubicin” (1982).
pIC50: −log10 of the molar value. Each block holds one compound with its values, some of them ahead of it.

How the values were obtained:
L1210 [1] = assay: Increase in life span of treated animals relative to untreated controls expressed in murine L1210 leukemia at a dose of 50.6 mg/kg x4 after ip injection.; assay type: functional; conditions: Mus musculus, route intraperitoneal
Outline: (§1)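 Mice implanted ip with 10⁵ L1210 leukemia cells on day 0. Treatment given ip once daily on days 1-4. Read-out is % ILS, the increase in life span of treated animals relative to untreated controls.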

CCRF-CEM = assay: Inhibitory activity of compound against CCRF-CEM cells,a lymphoblastic leukemic of human origin propagated in suspension culture.; assay type: functional; conditions: read-out: ID50 (the source's name)
Nucleic Acid = assay: Compound was tested for the extent of DNA binding in calf thymus at pH 7 TRIS buffer.; assay type: nucleic-acid assay; conditions: Bos taurus
Outline: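 Spectral shift method with calf thymus DNA in Tris buffer, pH 7.0, at a drug/DNA molar ratio of 0.1. Binding extent is taken as the ratio of the absorbance of the drug–DNA mixture to that of drug alone at 480 nm.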

L1210 [2] = assay: Increase in life span of treated animals relative to untreated controls expressed in murine L1210 leukemia at a dose of 70 mg/kg x4 after ip injection.; assay type: functional; conditions: Mus musculus, route intraperitoneal; outline: as §1
L1210 [3] = assay: Increase in life span of treated animals relative to untreated controls expressed in murine L1210 leukemia at a dose of 90 mg/kg x4 after ip injection.; assay type: functional; conditions: Mus musculus, route intraperitoneal; outline: as §1
L1210 [4] = assay: Increase in life span of treated animals relative to untreated controls expressed in murine L1210 leukemia at a dose of 45 mg/kg x4 after ip injection.; assay type: functional; conditions: Mus musculus, route intraperitoneal; outline: as §1
L1210 [5] = assay: Increase in life span of treated animals relative to untreated controls expressed in murine L1210 leukemia at a dose of 4 mg/kg x4 after ip injection.; assay type: functional; conditions: Mus musculus, route intraperitoneal; outline: as §1
L1210 [6] = assay: Increase in life span of treated animals relative to untreated controls expressed in murine L1210 leukemia at a dose of 15 mg/kg x4 after ip injection.; assay type: functional; conditions: Mus musculus, route intraperitoneal; outline: as §1
L1210 [7] = assay: Increase in life span of treated animals relative to untreated controls expressed in murine L1210 leukemia at a dose of 50 mg/kg x4 after ip injection; curative; assay type: functional, organism-based; design: dose 50 mg/kg; conditions: Mus musculus

Structure (SMILES): COc1cccc2c1C(=O)c1c(O)c3c(c(O)c1C2=O)C[C@@](O)(C(C)=O)C[C@@H]3O[C@@H]1O[C@H](C)[C@@H](N)[C@H]1O
ILS at 50.6 mg/kg (L1210 [1]): 55% | pIC50 (CCRF-CEM): 6.68 | Extent of DNA binding (Nucleic Acid): 0.86

Structure (SMILES): COc1cccc2c1C(=O)c1c(O)c3c(c(O)c1C2=O)C[C@@](O)(C(C)=O)C[C@@H]3O[C@@H]1O[C@H](C)[C@@H](NC(=O)C(F)(F)F)[C@H]1O
pIC50 (CCRF-CEM): 5.97 | ILS at 70 mg/kg (L1210 [2]): 66%

Structure (SMILES): COc1cccc2c1C(=O)c1c(O)c3c(c(O)c1C2=O)C[C@@](O)(C(C)=O)C[C@@H]3O[C@@H]1O[C@H](CO)[C@@H](O)[C@H](O)[C@H]1N
ILS at 90 mg/kg (L1210 [3]): 60% | pIC50 (CCRF-CEM): 5.52 | Extent of DNA binding (Nucleic Acid): 0.82

Structure (SMILES): COc1cccc2c1C(=O)c1c(O)c3c(c(O)c1C2=O)C[C@@](O)(C(C)=O)C[C@@H]3O[C@H]1O[C@H](C)[C@@H](NC(=O)C(F)(F)F)[C@H]1O
pIC50 (CCRF-CEM): 6.05 | ILS at 45 mg/kg (L1210 [4]): 55%

Structure (SMILES): COc1cccc2c1C(=O)c1c(O)c3c(c(O)c1C2=O)C[C@@](O)(C(=O)CO)C[C@@H]3O[C@H]1C[C@H](N)[C@H](O)[C@H](C)O1 [DOXORUBICIN]
pIC50 (CCRF-CEM): 7.18 | ILS at 4 mg/kg (L1210 [5]): 66% | Extent of DNA binding (Nucleic Acid): 0.62

Structure (SMILES): COc1cccc2c1C(=O)c1c(O)c3c(c(O)c1C2=O)C[C@@](O)(C(C)=O)C[C@@H]3O[C@H]1O[C@H](C)[C@@H](N)[C@H]1O
pIC50 (CCRF-CEM): 6.55 | ILS at 15 mg/kg (L1210 [6]): 22% | Extent of DNA binding (Nucleic Acid): 0.8

pIC50 (CCRF-CEM): 6.62 | Extent of DNA binding (Nucleic Acid): 0.96
Structure (SMILES): CCCCC(=O)OCC(=O)[C@]1(O)Cc2c(O)c3c(c(O)c2[C@@H](OC2CC(NC(=O)C(F)(F)F)C(O)C(C)O2)C1)C(=O)c1c(OC)cccc1C3=O (some centres undefined)
ILS (L1210 [7]): Curative
